# DDE Tn7 FP inh: DD(E)-Tn7 binding inhibition, primary FP screen; inhibition, % at 8.3 µM; 0.13% of 370,000 active; FP displacement of FITC-Tn7 peptide from fibrin DD(E); 0% = median of compound wells per plate; P02675;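 active = inhibition above the mean of compounds falling within the control limits plus 3 SD of them, cut at about 14% in these data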;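 note: 0% = plate median of compound wells and 100% = 10 µM Aha-Tn7 peptide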
#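 assay system = human clot-derived fibrin DD(E) complex | quantity = Fibrin-DD(E) at 2 µM final | timing = 10 min preincubation, 3 h with tracer, room temperature | signal = fluorescence polarization | measure = percent inhibition | benchmarks = high control wells with 10 µM unlabelled Aha-Tn7 peptide (full inhibition) | replicates = singlicate testing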
# CAL PDZ FP-1: CAL PDZ (human) peptide binding inhibition. purified CAL PDZ, TMR-peptide fluorescence polarization, 1 h. inhibition, % at 24.9 µM. 0.92% of 300,000 active. AID 602252;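 active = mean inhibition of at least 30% with at least half of replicates also reaching 30%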;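 note: 0% = DMSO neutral control and 100% = excess unlabeled competitor peptide PRC23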
# ARNT-TACC3 inh: disrupts binding between human ARNT and TACC3; 0.66% of 390,000 active; Q9Y6A5; inhibition, % at 9.99 µM; AlphaScreen His-ARNT PAS-B/GST-TACC3 binding, luminescence; TACC3 fragment carries E629A point mutation; AID 623870;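 active = mean inhibition of replicates at least 50% and at least half of replicates each reaching 50%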;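 note: 0% = complete ARNT plus TACC3 wells and 100% = ARNT alone without TACC3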
# Tn6 DDE FP: inhibitors of Tn6 peptide binding to human fibrin DD(E). P02675. Fibrin DD(E) TRITC-Tn6 fluorescence polarization displacement. inhibition, % at 8.3 µM. 0.21% of 370,000 active;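 active = inhibition above a per-campaign cutoff: mean of compounds within control limits plus 3 SD, cut at about 15% in these data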;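 note: 0% = median of all compound wells on the plate and 100% = blocking peptide control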
# GRK2 inh: inhibitors of human GRK2 displacing RNA aptamer | inhibition of aptamer binding, % at 10 µM | 0.59% of 330,000 active | P25098 | bead flow cytometry, FAM-aptamer displacement from GRK2 | AID 488847;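 active = inhibition of aptamer binding above 40%, roughly 3 SD of noise, on plates passing a quality check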;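 note: median bead fluorescence of bound FAM aptamer so fluorescent compounds give negative values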
# Target sequence (P25098 whole entry, looked up): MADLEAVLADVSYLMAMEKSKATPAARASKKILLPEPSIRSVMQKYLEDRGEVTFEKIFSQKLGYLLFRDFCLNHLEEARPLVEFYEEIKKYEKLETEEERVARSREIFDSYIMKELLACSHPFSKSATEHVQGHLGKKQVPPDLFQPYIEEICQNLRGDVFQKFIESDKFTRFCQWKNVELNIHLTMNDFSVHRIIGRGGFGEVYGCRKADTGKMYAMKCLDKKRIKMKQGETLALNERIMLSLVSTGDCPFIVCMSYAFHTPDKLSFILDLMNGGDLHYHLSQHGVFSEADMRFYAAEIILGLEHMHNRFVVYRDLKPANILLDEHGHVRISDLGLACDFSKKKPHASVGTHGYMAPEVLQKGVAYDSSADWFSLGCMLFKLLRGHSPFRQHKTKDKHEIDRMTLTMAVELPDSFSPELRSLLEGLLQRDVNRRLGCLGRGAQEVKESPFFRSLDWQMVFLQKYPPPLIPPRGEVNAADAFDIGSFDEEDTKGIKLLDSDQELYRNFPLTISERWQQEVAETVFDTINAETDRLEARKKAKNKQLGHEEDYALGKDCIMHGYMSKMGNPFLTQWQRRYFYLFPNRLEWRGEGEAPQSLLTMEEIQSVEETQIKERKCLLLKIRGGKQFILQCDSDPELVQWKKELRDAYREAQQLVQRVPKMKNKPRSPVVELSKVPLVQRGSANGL
# CAL PDZ FP-2: blocks peptide binding to human CAL PDZ domain. 0.02% of 330,000 active. inhibition, % at 20 µM. AID 504414. Q9HD26. purified CAL PDZ, TMR-peptide fluorescence polarization, 1 h;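 active = highest replicate inhibition of at least 40%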;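 note: plate controls were DMSO neutral control wells for no effect and unlabeled competitor peptide control wells for full effect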
#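 material = purified tagged CAL PDZ domain construct (CerCALP) | compound dosing = 20 µM, one dose | times = 1 h at RT | measured by = fluorescence polarization from S- and P-plane intensities, G-factor corrected | read-out = inhibition from polarization loss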
# Starred values were filed as active, the others as inactive; / = no result given; + = active, no number. Compounds with a hit are over-represented: about 1.8% of the library has one in this group of screens.
SMILES,DDE Tn7 FP inh,CAL PDZ FP-1,ARNT-TACC3 inh,Tn6 DDE FP,GRK2 inh,CAL PDZ FP-2
C#CCOc1ccc(Br)cc1C(c1c(C)[nH][nH]c1=O)c1c(C)[nH][nH]c1=O,-0.5,3.4,-5.8,1.2,0.0,1.1
O=C1C2C3CCC(C3)C2C(=O)N1c1ccc2ccccc2c1 (stereo not given),0.5,61.8*,-12.6,-3.5,1.0,-1.3
N#CCc1nn(-c2ccccc2)c2ncnc(N)c12,2.0,103.3*,2.7,-0.2,0.0,-0.4
CN1CCN(C(=O)C[C@H]2CC[C@H]3[C@@H](COC[C@H](O)CN3Cc3cccc(F)c3)O2)CC1,/,/,3.1,/,/,/
COc1ccc(/C=C2\SC(=S)N(CCCC(=O)Nc3ccc(O)cc3)C2=O)cc1,5.6,-5.2,5.7,-8.4,0.0,-1.4
COC(=O)[C@H](C)N(Cc1ccc(Cl)c(Cl)c1)S(=O)(=O)CCN1CCCC1,5.6,34.8*,1.8,4.6,2.0,-1.4
CC(C)n1cnc2c(NCc3ccccc3)cc(N[C@H](C)CO)cc21,/,-0.5,34.5*,/,0.0,-0.9
CCOC(=O)c1ccccc1NC(=O)CSc1ccc(-c2ccccn2)nn1,4.4,50.7*,64.4*,0.8,0.0,-1.9
CCN(CC)S(=O)(=O)c1cc(OC)ccc1N=Nc1ccc(O)c2ncccc12,-2.7,-2.7,47.8*,-7.3,1.0,0.2
CC1=NN(c2nc3ccccc3[nH]2)C(=O)/C1=C/N(C)C,/,-1.1,68.1*,/,2.0,-1.1
O=C(OCc1ccccc1)c1cnc(Cl)c(Cl)c1,0.4,3.4,-3.3,1.8,0.0,-1.1
Cc1ccc(S(=O)(=O)N(C)C[C@@H]2OCCCC[C@H](C)Oc3ccc(NC(=O)CCCN(C)C)cc3C(=O)N([C@@H](C)CO)C[C@H]2C)cc1,/,/,7.7,/,/,/
N#CC1=C(N)Oc2cc(N)ccc2C1c1ccsc1 (stereo not given),6.9,-1.7,-2.4,7.5,0.0,-2.5
COc1cc(/C=N/n2c(-c3n[nH]c4c3CCC4)n[nH]c2=S)cc(OC)c1O,9.5,-3.7,-5.8,-2.5,0.0,-2.0
O=C1CN(C(=O)COc2ccc(F)cc2Br)c2ccccc2N1,-1.2,66.9*,0.5,-6.2,2.0,-5.0
CC(C)NC(=O)Nc1ccc2c(c1)C(=O)N([C@@H](C)CO)C[C@H](C)[C@@H](CN(C)S(=O)(=O)c1cccs1)OCCCC[C@H](C)O2,/,/,-6.6,/,/,/
C=C(C)C(=O)Nc1cccc(C2=NOC3(C2)C[C@H](C(N)=O)N(C(=O)CC)C3)c1 (stereo not given in full),/,-3.4,-4.4,/,72.0*,-1.3
N/C(=N\NS(=O)(=O)c1ccc(Cl)cc1)c1ccccn1,-11.7,-3.4,43.4*,4.7,41.0*,-0.1
COC(=O)c1ccc(CN2CCCC(CNC(=O)Cc3ccc(OC)cc3)C2)cc1 (stereo not given),1.0,-4.0,-2.3,6.0,0.0,0.2
CCOc1cc2c(C#N)c(N3CCNCC3)nc(N)c2c(N)n1,-5.5,70.4*,9.0,-2.5,1.0,0.4
O=C(CC1CC1)N1CC[C@@H]2[C@H]1c1cc(-c3ccc(F)cc3)ccc1N[C@@H]2CO,/,/,11.4,/,/,/
O=C(O)c1ccc(S(=O)(=O)c2ccc(Sc3ccc(C(=O)O)c(C(=O)O)c3)cc2)cc1,2.9,5.9,-16.9,-5.2,4.0,-0.1
C[C@@H]1CN([C@H](C)CO)C(=O)c2cc(NC(=O)Cc3cn(C)c4ccccc34)ccc2O[C@@H]1CN(C)S(=O)(=O)c1cn(C)cn1,/,/,-1.2,/,/,/
COC(=O)C1=CN(Cc2ccc(OC)cc2)C=C(C(=O)OC)C1c1cc(OC)c(OC)c(OC)c1,/,9.3,+,/,0.0,0.3
C[C@@H]1CN([C@@H](C)CO)C(=O)c2cc(NC(=O)CCC(F)(F)F)ccc2O[C@H]1CN(C)S(=O)(=O)c1cccs1,/,/,-15.0,/,/,/
SMILES,DDE Tn7 FP inh,CAL PDZ FP-1,ARNT-TACC3 inh,Tn6 DDE FP,GRK2 inh,CAL PDZ FP-2
O=C(Nc1ccc(C(F)(F)F)cc1)N[C@H]1C=C[C@@H](CC(=O)N2CCCCC2)O[C@H]1CO,/,/,0.2,/,/,/
COc1cccc(C2C(C(=O)c3cc4ccccc4o3)=C(O)C(=O)N2CCN(C)C)c1OC (stereo not given),-0.3,33.1*,-4.5,-0.7,2.0,/
O=C(Nc1ccc2c(c1)CCC2)c1ccc(F)cc1,3.1,-9.6,-1.8,-0.6,2.0,-1.3
COc1cc(NC(=O)Cc2ccccc2)ccc1NC(=O)Cc1ccccc1,-4.7,2.3,29.2,3.4,3.0,-0.2
CC1=C(C(=O)N(C(C)C)C(C)C)CC(CC(=O)NCc2cccs2)C(=O)N1Cc1ccc(C(C)(C)C)cc1 (stereo not given),4.8,/,/,1.8,/,/
Cc1ccc(S(=O)(=O)NCCNS(=O)(=O)c2ccc(C)cc2)cc1,-6.8,56.1*,-3.0,7.4,4.0,/
CCCC#Cc1ccc2c(c1)O[C@H](CN(C)C(=O)C1CC1)[C@H](C)CN([C@H](C)CO)S2(=O)=O,/,/,49.9*,/,/,/
COc1cc(CCNC2=CC(=O)c3ncccc3C2=O)ccc1O,-2.7,-2.8,37.1*,-2.5,/,0.4
Cc1cc(-c2ccc(F)cc2)nc2cc(C(N)=O)nn12,-3.0,-1.8,40.8*,-7.9,2.0,2.1
C(=N\Nc1nc2ccccc2[nH]1)/c1cccc2cccnc12,2.2,/,60.7*,-14.1,0.0,-2.2
Cc1ccc(-c2noc(C3CCCN(C(=O)c4ccccc4)C3)n2)o1 (stereo not given),-9.0,5.6,-10.2,0.4,3.0,/
CN(C(=O)c1ccccc1C(=O)OCC(=O)c1ccc(F)cc1)c1ccccc1,0.1,-1.7,/,-3.0,0.0,-1.5
CCN(CC)S(=O)(=O)c1ccc(O)c(NC(=O)CN2CCc3ccccc3C2)c1,2.9,45.3*,-0.6,0.0,2.0,-1.7
COc1cccc(-n2c(Cc3cc(=O)[nH]c(=O)[nH]3)nnc2SCC(=O)N2CCC(C)CC2)c1,-6.0,50.1*,-1.8,3.6,2.0,-0.2
COc1cc(-c2nnc(NC(=O)CS(=O)(=O)c3ccc(C)cc3)o2)cc(OC)c1OC,-1.1,-0.7,45.3*,-1.9,2.0,-3.1
COc1ccc(OC)c(S(=O)(=O)NCCS(=O)(=O)N2CCN(c3ccccc3)CC2)c1,-0.6,34.8*,4.0,-6.6,0.0,-0.9
O=C(Oc1cccc2cccnc12)c1ccco1,2.6,-2.1,53.9*,-6.1,2.0,/
Cc1nnc(NC(=O)CCS(=O)(=O)Cc2ccccc2)s1,-5.0,0.8,-5.2,4.4,0.0,-1.3
Cc1nn(-c2ccc(F)cc2)c(Cl)c1/C=C(/CC(=O)O)c1nc2ccccc2s1,2.6,0.8,-1.4,-3.5,/,-0.2
Cc1ccc(CNc2ccc(O)cc2)cc1,-4.4,-1.7,24.3*,13.1,/,1.9
CC1CCN(CCCNC(=O)c2ccc(Cn3c(=S)[nH]c4ccc(Br)cc4c3=O)cc2)CC1,/,/,/,/,0.0,/
N#Cc1ccc(COC(=O)c2cnc(Cl)c(Cl)c2)cc1,-10.7,47.5*,0.9,-7.5,4.0,-0.7
CCOC(=O)[C@@]12CCCC3=C1N(CCC3)C(=O)[C@H]2CC(=O)NCC1CCCCC1,9.1,/,/,-1.5,/,/
